Experimental data as given in article PMC13077713 (Journal of medicinal chemistry, 2025).
Where “and” joins values, the source holds several entries; their conditions need not be identical. Equal entries are not always repeated.

Tests used:
[1] = system: HBV DNA production in HepAD38 cells; test: Anti-HBV activity; format: cell-based, Hepatitis B virus (HBV)
[2] = system: human T lymphoblast (CEM) cells; test: Cytotoxicity, CellTiter 96 cell proliferation assay, CEM cells; format: cell-based; conditions: read-out: Cytotoxicity, CC50 CEM; CEM cells
HBc in HepAD38 cells = test: Confocal microscopy, nucleo-cytoplasmic distribution of HBc in HepAD38 cells; format: cell-based, Hepatitis B virus (HBV); conditions: increasing concentration, 72 h
[3] = system: African green monkey kidney (Vero) cells; test: Cytotoxicity, CellTiter 96 cell proliferation assay, Vero cells; format: cell-based; conditions: read-out: Cytotoxicity, CC50 Vero; Vero cells
[4] = target: preassembled HBV capsids (Cp149 protein) (Hepatitis B virus genotype D subtype ayw, UniProt P03146); conditions: 20 μM CAM
Chain of preassembled HBV capsids (Cp149 protein) (P03146 1-149): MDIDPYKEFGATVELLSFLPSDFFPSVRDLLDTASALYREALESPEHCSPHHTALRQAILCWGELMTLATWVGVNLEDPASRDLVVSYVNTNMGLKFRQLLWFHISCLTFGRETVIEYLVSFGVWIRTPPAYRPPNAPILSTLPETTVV

Cp149 dimers [5] = target: T1, Cp149 dimers (Hepatitis B virus genotype D subtype ayw, UniProt P03146); test: Cryo-electron microscopy classification of Cp149 capsids assembled with CAM; format: biochemical, Hepatitis B virus (HBV); conditions: 90 μM, 30 μM subunits
T1 sequence (P03146 1-149): as above
How it was run: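 Cp149 was expressed in E. coli BL21 and purified as capsids. These were dissociated with 3 M urea and taken to subunits by SEC. Assembly was triggered manually by mixing 30 μM (1 mg/ml) dimers in 1 mM DTT, 20 mM Tris-HCl pH 7.5 with 200 mM ammonium acetate, with or without 90 μM CAM (ρ = 3). Samples were concentrated 11-fold, imaged by cryo-EM, and particles 2D-classified.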

Cp149 dimers [6] = target: T1, Cp149 dimers; test: Static SAXS of Cp149 capsid assembly in the presence of CAM; format: biochemical, Hepatitis B virus (HBV); conditions: ρ = 3, undiluted sample, 30 μM dimers; 1.54 cm^−1 without CAM
[7] = system: human hepatocellular carcinoma (HepG2) cells; test: Cytotoxicity, CellTiter 96 cell proliferation assay, HepG2 cells; format: cell-based; conditions: read-out: Cytotoxicity, CC50 HepG2; HepG2 cells
Cp149 dimers [8] = target: T1, Cp149 dimers
[9] = system: HBV-infected HepG2-NTCP cells; format: cell-based
[10] = system: human peripheral blood mononuclear (PBM) cells; test: Cytotoxicity, CellTiter 96 cell proliferation assay, PBM cells; format: cell-based; conditions: read-out: Cytotoxicity, CC50 PBM; PBM cells
[11] = system: HBV-infected HepG2-NTCP cells; format: cell-based; conditions: post-infection treatment

For `Cc1c(C(=O)C(=O)NCc2cn(CCCCCCCCCCCCCCn3cc(CNC(=O)C(=O)c4c(C)c(C(=O)Nc5ccc(F)c(F)c5)n(C)c4C)nn3)nn2)c(C)n(C)c1C(=O)Nc1ccc(F)c(F)c1` [Compound 6e, 4,4’-(2,2’-(((Tetradecane-1,14-diylbis(1H-1,2,3-triazole-1,4-diyl))bis(methylene))bis(azanediyl))bis(2-oxoacetyl))bis(N-(3,4-difluorophenyl)-1,3,5-trimethyl-1H-pyrrole-2-carboxamide)], the “times more potent than reference compound GLP-26” value ([1]; HepAD38 EC50 vs GLP-26) was 80 times, the EC50 ([1]; read-out: Anti-HBV activity EC50, HBV DNA production, HepAD38 cells) was 0.0001 µM and the EC90 ([1]; read-out: Anti-HBV activity EC90, HBV DNA production, HepAD38 cells) was 0.009 ± 0.0002 µM. For the same compound, the CC50 [2] was over 100 µM, the “levels of HBc inside the nucleus” value (HBc in HepAD38 cells) was “clear decrease in the levels of HBc inside the nucleus” and the CC50 [3] was over 100 µM. For the same compound, the “Radius (DLS, table)” value ([4]; 7.5 μM Cp149, 30 min, 1% DMSO control 24.6 ± 3.4) was 214 ± 61.3 nM, the “PD (polydispersity)” value ([4]; 7.5 μM Cp149, 30 min, 1% DMSO control 32.3 ± 18.6) was “Multimodal distribution” and the “average particle radius (DLS, text)” value ([4]; 1% DMSO control 24.6 nm) was 214 nm. The “capsids that displayed defects (single-particle analysis)” value (Cp149 dimers [5]) was “approximately 45%”, the “SAXS intensity at zero angle I(0)” value (Cp149 dimers [6]) was 1.32 cm⁻¹ and the CC50 [7] was over 100 µM. The “Associated timescale of Rgw” value (Cp149 dimers [8]) was 131 ± 21 ms, the “Associated timescale of 〈N〉w” value (Cp149 dimers [8]) was 633 ± 77 ms and the “Rgw (mean radius of gyration, plateau)” value (Cp149 dimers [8]) was 142 ± 0.3 Å. The “Subunit binding energies −Δg” value (Cp149 dimers [8]) was 9.5 kT, the “〈N〉w∞ (mean aggregation number at equilibrium)” value (Cp149 dimers [8]) was 126 and 126 ± 3 and the “HBeAg EC50 compared to GLP-26 or GLS-4” value [9] was “nearly eight-fold lower”. For the same compound, the CC50 [10] was over 100 µM, the “fold more potent than GLP-26 at inhibiting HBV virion production” value [11] was 10 fold and the “fold more potent than GLP-26 at inhibiting HBeAg biogenesis” value [11] was 10 fold.
